Test results from ChEMBL document CHEMBL2401696, “Stereoselective synthesis and anti-proliferative effects on prostate cancer evaluation of 5-substituted-3,4-diphenylfuran-2-ones” (Eur J Med Chem, 2013).
Active and inactive are the calls of the source. The rule behind the calls is not given here.

Key:
[1] = test system: PC-3; test: Antiproliferative activity against human PC3 cells expressing PCDNA after 72 hrs by MTT assay; type: functional, cell-based; settings: PC-3, 72 h
Method in brief: (§1)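 Cells (PC3 and its PCDNA- and SKP2-transfected lines, DU145) grown in RPMI 1640 with 10% FBS; G418 added for transfected lines. Exponential cells seeded 1 × 10⁴/well, 24 h at 37 °C, then fresh medium with compounds at several concentrations for 72 h. MTT 1–3 h at 37 °C, dissolved in 4% HCl/96% isopropanol, absorbance 570 nm. Triplicate per concentration; IC50 from dose–response curves.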

[2] = test system: PC-3; test: Antiproliferative activity against human PC3 cells expressing SKP2 after 72 hrs by MTT assay; type: functional, cell-based; settings: PC-3, 72 h; method in brief: as §1
[3] = target: T1, Prostaglandin G/H synthase 1 (Ovis aries) (UniProt P05979); test: Inhibition of ovine COX-1 assessed as using arachidonic acid as substrate at 10 uM preincubated for 5 mins prior to substrate addition […] by enzyme immunoassay relative to control
T1 sequence (whole entry): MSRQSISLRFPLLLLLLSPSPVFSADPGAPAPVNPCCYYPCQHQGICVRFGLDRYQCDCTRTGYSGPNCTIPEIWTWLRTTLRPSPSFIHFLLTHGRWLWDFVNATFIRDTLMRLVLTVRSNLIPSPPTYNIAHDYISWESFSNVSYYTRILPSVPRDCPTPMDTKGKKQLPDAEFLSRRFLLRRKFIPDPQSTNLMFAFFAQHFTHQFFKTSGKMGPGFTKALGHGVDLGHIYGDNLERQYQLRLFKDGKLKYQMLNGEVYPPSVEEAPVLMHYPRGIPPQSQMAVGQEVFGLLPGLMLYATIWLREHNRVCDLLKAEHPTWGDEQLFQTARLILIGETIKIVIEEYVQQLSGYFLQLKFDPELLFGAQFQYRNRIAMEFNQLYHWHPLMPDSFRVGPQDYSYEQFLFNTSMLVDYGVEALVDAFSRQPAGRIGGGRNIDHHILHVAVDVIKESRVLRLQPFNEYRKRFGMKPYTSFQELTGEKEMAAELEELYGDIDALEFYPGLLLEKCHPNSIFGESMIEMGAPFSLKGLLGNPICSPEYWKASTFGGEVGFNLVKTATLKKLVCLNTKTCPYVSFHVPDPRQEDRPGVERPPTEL

[4] = target: T2, Prostaglandin G/H synthase 2 (Ovis aries) (UniProt P79208); test: Inhibition of ovine COX-2 assessed as using arachidonic acid as substrate at 10 uM preincubated for 5 mins prior to substrate addition measured after 2 hrs by enzyme immunoassay relative to control; settings: in the assay text read “after 2 mins” for “after 2 hrs”
T2 sequence (whole entry): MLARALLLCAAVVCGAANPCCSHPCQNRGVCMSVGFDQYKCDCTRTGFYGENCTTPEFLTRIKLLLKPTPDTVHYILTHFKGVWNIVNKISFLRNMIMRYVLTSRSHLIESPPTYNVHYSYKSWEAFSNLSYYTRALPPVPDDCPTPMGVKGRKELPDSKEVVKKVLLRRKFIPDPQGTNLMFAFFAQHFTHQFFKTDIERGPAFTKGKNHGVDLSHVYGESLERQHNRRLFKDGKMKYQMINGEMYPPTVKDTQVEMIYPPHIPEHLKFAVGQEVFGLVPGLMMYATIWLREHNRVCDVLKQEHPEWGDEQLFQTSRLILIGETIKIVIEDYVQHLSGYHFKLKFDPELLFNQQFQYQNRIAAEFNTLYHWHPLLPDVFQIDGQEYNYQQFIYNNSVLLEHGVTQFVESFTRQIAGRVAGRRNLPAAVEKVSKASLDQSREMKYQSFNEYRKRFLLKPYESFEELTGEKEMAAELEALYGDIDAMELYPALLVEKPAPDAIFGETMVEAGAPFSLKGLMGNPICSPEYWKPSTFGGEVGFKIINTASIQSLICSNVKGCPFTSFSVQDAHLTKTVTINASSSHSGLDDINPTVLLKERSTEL
Method in brief: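 Ovine COX-1 or COX-2 with heme in 0.1 M Tris-HCl pH 8.0, 5 mM EDTA, 2 mM phenol; compound (0.001–100 µM final, DMSO stocks) preincubated 5 min at 37 °C, then arachidonic acid added, stopped with 1 M HCl after 2 min. PGF2α (SnCl2 reduction) quantified by competitive EIA at 412 nm; % inhibition vs controls; mean of two determinations.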

[5] = test system: PC-3; test: Antiproliferative activity against human PC3 cells after 72 hrs by MTT assay; type: functional, cell-based; settings: PC-3, 72 h; method in brief: as §1
[6] = test system: DU-145; test: Antiproliferative activity against human DU145 cells after 72 hrs by MTT assay; type: functional, cell-based; settings: DU-145, 72 h; method in brief: as §1
[7] = target: T2, Prostaglandin G/H synthase 2 (Ovis aries); test: Inhibition of ovine COX-2 assessed as using arachidonic acid as substrate at 10 uM preincubated for 5 mins prior to substrate addition measured after 2 mins by enzyme immunoassay relative to control

CS(=O)(=O)c1ccc(C2=C(c3ccccc3)C(=O)O/C2=C\c2cccc([N+](=O)[O-])c2)cc1
IC50 [1]: > 90 µM | IC50 [2]: > 100 µM | inhibition [3]: inactive | inhibition [4]: inactive

CS(=O)(=O)c1ccc(C2=C(c3ccc(F)cc3)C(=O)O/C2=C\c2ccc(O)cc2)cc1
IC50 [5]: > 50 µM | IC50 [1]: 25.9 µM | IC50 [2]: 25.7 µM | inhibition [4]: 19.5% | IC50 [6]: > 50 µM

CS(=O)(=O)c1ccc(C2=C(c3ccccc3Cl)C(=O)O/C2=C\c2ccc(Br)cc2)cc1
IC50 [1]: > 50 µM | IC50 [2]: > 50 µM

COc1cc(/C=C2\OC(=O)C(c3ccc(F)cc3)=C2c2ccc(S(C)(=O)=O)cc2)cc(OC)c1OC
IC50 [5]: > 50 µM | IC50 [1]: > 50 µM | IC50 [2]: 25.4 µM | IC50 [6]: > 50 µM | inhibition [7]: 20.8%

CS(=O)(=O)c1ccc(C2=C(c3ccc(F)cc3)C(=O)O/C2=C\c2ccc(Br)cc2)cc1
IC50 [1]: > 50 µM | IC50 [2]: > 50 µM

CS(=O)(=O)c1ccc(C2=C(c3ccccc3Cl)C(=O)O/C2=C\c2ccc(O)cc2)cc1
IC50 [1]: > 50 µM | IC50 [2]: > 50 µM | inhibition [7]: 2.27%

CS(=O)(=O)c1ccc(C2=C(c3ccccc3)C(=O)O/C2=C\c2ccccc2)cc1
IC50 [1]: > 90 µM | IC50 [2]: > 90 µM

CC(C)=C1OC(=O)C(c2ccccc2)=C1c1ccc(S(C)(=O)=O)cc1
IC50 [1]: > 50 µM | IC50 [2]: > 50 µM

CS(=O)(=O)c1ccc(C2=C(c3ccccc3)C(=O)O/C2=C\c2ccc3c(c2)OCO3)cc1
IC50 [5]: > 50 µM | IC50 [1]: 37.2 µM | IC50 [2]: 50.6 µM | IC50 [6]: > 50 µM | inhibition [7]: 24.6%

O=c1[nH]cc(F)c(=O)[nH]1 [FLUOROURACIL]
IC50 [1]: 31.4 µM

CS(=O)(=O)c1ccc(C2=C(c3ccc(F)cc3)C(=O)O/C2=C\c2ccco2)cc1
IC50 [1]: > 50 µM | IC50 [2]: > 50 µM

CS(=O)(=O)c1ccc(C2=C(c3ccccc3)C(=O)O/C2=C\c2ccc(O)cc2)cc1
IC50 [5]: > 50 µM | IC50 [1]: 25.9 µM | IC50 [2]: > 50 µM | inhibition [4]: 14.4% | IC50 [6]: > 50 µM

CS(=O)(=O)c1ccc(C2=C(c3ccccc3)C(=O)OC2)cc1 [ROFECOXIB]
IC50 [5]: 200 µM | IC50 [1]: > 50 µM | IC50 [2]: > 50 µM | IC50 [6]: 200 µM

CS(=O)(=O)c1ccc(C2=C(c3ccccc3Cl)C(=O)O/C2=C\c2ccc(F)cc2)cc1
IC50 [1]: > 50 µM | IC50 [2]: > 50 µM

CS(=O)(=O)c1ccc(C2=C(c3ccc(F)cc3)C(=O)O/C2=C\c2ccccc2)cc1
IC50 [1]: > 50 µM | IC50 [2]: > 50 µM

CS(=O)(=O)c1ccc(C2=C(c3ccc(F)cc3)C(=O)O/C2=C\c2ccc(Cl)cc2)cc1
IC50 [1]: > 50 µM | IC50 [2]: > 50 µM | inhibition [4]: inactive

CS(=O)(=O)c1ccc(C2=C(c3ccccc3)C(=O)O/C2=C\c2ccc(Cl)cc2)cc1
IC50 [1]: > 50 µM | IC50 [2]: > 50 µM | inhibition [3]: 14.6% | inhibition [4]: inactive

COC1(C)OC(=O)C(c2ccc(F)cc2)=C1c1ccc(S(C)(=O)=O)cc1 (stereo not given)
IC50 [5]: > 50 µM | IC50 [1]: 36.4 µM | IC50 [2]: > 50 µM | IC50 [6]: > 50 µM | inhibition [7]: 32.4%

CS(=O)(=O)c1ccc(C2=C(c3ccccc3Cl)C(=O)O/C2=C\c2cccc3ccccc23)cc1
IC50 [1]: > 50 µM | IC50 [2]: > 50 µM

CC(C)=C1OC(=O)C(c2ccc(F)cc2)=C1c1ccc(S(C)(=O)=O)cc1
IC50 [1]: > 50 µM | IC50 [2]: > 50 µM

CS(=O)(=O)c1ccc(C2=C(c3ccccc3Cl)C(=O)O/C2=C\c2ccccc2Cl)cc1
IC50 [1]: > 50 µM | IC50 [2]: > 50 µM

CS(=O)(=O)c1ccc(C2=C(c3ccccc3)C(=O)O/C2=C\c2ccc(Br)cc2)cc1
IC50 [5]: > 50 µM | IC50 [1]: 25.2 µM | IC50 [2]: > 50 µM | inhibition [4]: inactive | IC50 [6]: > 50 µM

CS(=O)(=O)c1ccc(C2=C(c3ccccc3)C(=O)O/C2=C\c2cccc3ccccc23)cc1
IC50 [1]: > 50 µM | IC50 [2]: > 50 µM

CN(C)c1ccc(/C=C2\OC(=O)C(c3ccccc3Cl)=C2c2ccc(S(C)(=O)=O)cc2)cc1
IC50 [5]: > 50 µM | IC50 [1]: > 50 µM | IC50 [2]: 30.1 µM | inhibition [4]: 4.49% | IC50 [6]: > 50 µM

CS(=O)(=O)c1ccc(C2=C(c3ccc(F)cc3)C(=O)O/C2=C\c2cccc([N+](=O)[O-])c2)cc1
IC50 [1]: > 50 µM | IC50 [2]: > 50 µM | inhibition [3]: inactive | inhibition [4]: inactive

CS(=O)(=O)c1ccc(C2=C(c3ccc(F)cc3)C(=O)O/C2=C\c2ccc3c(c2)OCO3)cc1
IC50 [1]: > 50 µM | IC50 [2]: > 50 µM

COc1cc(/C=C2\OC(=O)C(c3ccccc3Cl)=C2c2ccc(S(C)(=O)=O)cc2)cc(OC)c1OC
IC50 [1]: > 50 µM | IC50 [2]: > 50 µM

CC(C)=CCC/C(C)=C\C=C1/OC(=O)C(c2ccccc2)=C1c1ccc(S(C)(=O)=O)cc1
IC50 [1]: > 50 µM | IC50 [2]: > 50 µM

CN(C)c1ccc(/C=C2\OC(=O)C(c3ccc(F)cc3)=C2c2ccc(S(C)(=O)=O)cc2)cc1
IC50 [5]: > 50 µM | IC50 [1]: > 50 µM | IC50 [2]: 47.2 µM | inhibition [3]: inactive | inhibition [4]: inactive | IC50 [6]: > 50 µM

CS(=O)(=O)c1ccc(C2=C(c3ccccc3Cl)C(=O)O/C2=C\c2ccc3c(c2)OCO3)cc1
IC50 [1]: > 50 µM | IC50 [2]: > 50 µM

CS(=O)(=O)c1ccc(C2=C(c3ccc(F)cc3)C(=O)O/C2=C\c2ccc(F)cc2)cc1
IC50 [1]: > 50 µM | IC50 [2]: > 50 µM

CS(=O)(=O)c1ccc(C2=C(c3ccccc3)C(=O)O/C2=C\c2ccco2)cc1
IC50 [1]: > 100 µM | IC50 [2]: > 100 µM | inhibition [3]: inactive | inhibition [4]: inactive

CN(C)c1ccc(/C=C2\OC(=O)C(c3ccccc3)=C2c2ccc(S(C)(=O)=O)cc2)cc1
IC50 [1]: > 50 µM | IC50 [2]: > 50 µM

COc1cc(/C=C2\OC(=O)C(c3ccccc3)=C2c2ccc(S(C)(=O)=O)cc2)ccc1O
IC50 [5]: > 50 µM | IC50 [1]: > 125 µM | IC50 [2]: 25.5 µM | inhibition [4]: 36.6% | IC50 [6]: > 50 µM

COc1cc(/C=C2\OC(=O)C(c3ccccc3Cl)=C2c2ccc(S(C)(=O)=O)cc2)ccc1O
IC50 [5]: > 50 µM | IC50 [1]: > 50 µM | IC50 [2]: 25.1 µM | inhibition [4]: 14.9% | IC50 [6]: > 50 µM

COc1cc(/C=C2\OC(=O)C(c3ccccc3)=C2c2ccc(S(C)(=O)=O)cc2)cc(OC)c1OC
IC50 [1]: > 90 µM | IC50 [2]: > 100 µM

CS(=O)(=O)c1ccc(C2=C(c3ccc(F)cc3)C(=O)O/C2=C\c2cccc3ccccc23)cc1
IC50 [5]: > 50 µM | IC50 [1]: 20 µM | IC50 [2]: 25.4 µM | inhibition [4]: inactive | IC50 [6]: > 50 µM

COC1(C)OC(=O)C(c2ccccc2)=C1c1ccc(S(C)(=O)=O)cc1 (stereo not given)
IC50 [5]: > 50 µM | IC50 [1]: 37.1 µM | IC50 [2]: 20.3 µM | IC50 [6]: > 50 µM

CS(=O)(=O)c1ccc(C2=C(c3ccccc3Cl)C(=O)OC2)cc1
IC50 [1]: > 50 µM | IC50 [2]: > 50 µM | inhibition [3]: inactive | inhibition [4]: 7.97%

CS(=O)(=O)c1ccc(C2=C(c3ccc(F)cc3)C(=O)O/C2=C\c2ccccc2Cl)cc1
IC50 [1]: > 50 µM | IC50 [2]: > 50 µM

CS(=O)(=O)c1ccc(C2=C(c3ccccc3Cl)C(=O)O/C2=C\c2ccco2)cc1
IC50 [1]: > 50 µM | IC50 [2]: > 50 µM

COc1ccc(/C=C2\OC(=O)C(c3ccc(F)cc3)=C2c2ccc(S(C)(=O)=O)cc2)cc1
IC50 [1]: > 50 µM | IC50 [2]: > 50 µM | inhibition [3]: 10.2% | inhibition [4]: inactive
